According to ChEMBL document CHEMBL3085623, “Oridonin ring A-based diverse constructions of enone functionality: identification of novel dienone analogues effective for highly aggressive breast cancer by inducing apoptosis” (J Med Chem, 2013):
The source made the active and inactive calls. No cut-off for these calls is given here.

Assays:
MDA-MB-231 [1] = test: Antiproliferative activity against human MDA-MB-231 cells after 48 hrs by MTT assay; type: functional, cell-based; settings: MDA-MB-231, 48 h
Procedure, shortened: (§1)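 Seeded at 1 × 10^4 cells/well, then exposed to DMSO or compound at 0.01, 0.1, 1, 5, 10 and 100 μM for 48 h. MTT (5 mg/mL in PBS) added for a further 4 h, formazan dissolved in DMSO, OD read at 550 nm. Quadruplicate wells per concentration. IC50 from curve fitting; mean ± SE of three independent experiments.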

MCF7 = test: Antiproliferative activity against human MCF7 cells after 48 hrs by MTT assay; type: functional, cell-based; settings: MCF7, 48 h; procedure, shortened: as §1
HMEC = test: Growth inhibition of human HMEC cells after 24 hrs
MDA-MB-231 [2] = test: Induction of apoptosis in human MDA-MB-231 cells after 24 hrs using FITC-annexin V and propidium iodide staining by flow cytometry; type: functional, cell-based
MDA-MB-231 [3] = test: Induction of apoptosis in human MDA-MB-231 cells assessed as caspase3 activation after 48 hrs by Western blot analysis; type: functional, cell-based
Procedure, shortened: (§2)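 MDA-MB-231 cells treated 48 h with DMSO or compound. Lysates quantified by Bradford; 30 μg protein run on SDS-PAGE and transferred to PVDF. Blocked in 5% milk, then probed overnight: anti-Bcl-2 1:200, Bax 1:1000, PARP 1:10000, NF-κB p65 1:2000, caspase-3 1:1000, β-actin 1:20000. ECL detection.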

MDA-MB-231 [4] = test: Induction of apoptosis in human MDA-MB-231 cells assessed as PARP cleavage after 48 hrs by Western blot analysis; type: functional, cell-based; procedure, shortened: as §2
MDA-MB-231 [5] = test: Induction of apoptosis in human MDA-MB-231 cells assessed as downregulation of p65 NF-kappaB level at 2.5 to 10 uM after 48 hrs by Western blot analysis; type: functional, cell-based; procedure, shortened: as §2
MDA-MB-231 [6] = test: Induction of apoptosis in human MDA-MB-231 cells assessed as upregulation of Bax level at 2.5 to 10 uM after 48 hrs by Western blot analysis; type: functional, cell-based; procedure, shortened: as §2
MDA-MB-231 [7] = test: Induction of apoptosis in human MDA-MB-231 cells assessed as downregulation of Bcl2 level at 2.5 to 10 uM after 48 hrs by Western blot analysis; type: functional, cell-based; procedure, shortened: as §2
MDA-MB-231 [8] = test: Induction of apoptosis in human MDA-MB-231 cells assessed as live cells at 10 uM after 24 hrs using FITC-annexin V and propidium iodide staining by flow cytometry (reference value: 83.45 to 89.30 %); type: functional
MDA-MB-231 [9] = test: Induction of apoptosis in human MDA-MB-231 cells assessed as late apoptotic cells at 10 uM after 24 hrs using FITC-annexin V and propidium iodide staining by flow cytometry (reference value: 5.5 to 11.0 %); type: functional
MDA-MB-231 [10] = test: Induction of apoptosis in human MDA-MB-231 cells assessed as early apoptotic cells at 10 uM after 24 hrs using FITC-annexin V and propidium iodide staining by flow cytometry (reference value: 4.55 to 4.85 %); type: functional
MDA-MB-231 [11] = test: Induction of apoptosis in human MDA-MB-231 cells assessed as dead cells at 10 uM after 24 hrs using FITC-annexin V and propidium iodide staining by flow cytometry (reference value: 0.3 to 1.00 %); type: functional
MDA-MB-231 [12] = test: Induction of apoptosis in human MDA-MB-231 cells assessed as live cells at 5 uM after 24 hrs using FITC-annexin V and propidium iodide staining by flow cytometry (reference value: 83.45 to 89.30 %); type: functional
MDA-MB-231 [13] = test: Induction of apoptosis in human MDA-MB-231 cells assessed as early apoptotic cells at 5 uM after 24 hrs using FITC-annexin V and propidium iodide staining by flow cytometry (reference value: 4.55 to 4.85 %); type: functional
MDA-MB-231 [14] = test: Induction of apoptosis in human MDA-MB-231 cells assessed as late apoptotic cells at 5 uM after 24 hrs using FITC-annexin V and propidium iodide staining by flow cytometry (reference value: 5.5 to 11.0 %); type: functional
MDA-MB-231 [15] = test: Induction of apoptosis in human MDA-MB-231 cells assessed as dead cells at 5 uM after 24 hrs using FITC-annexin V and propidium iodide staining by flow cytometry (reference value: 0.3 to 1.00 %); type: functional
MDA-MB-231 [16] = test: Induction of apoptosis in human MDA-MB-231 cells assessed as live cells at 1 uM after 24 hrs using FITC-annexin V and propidium iodide staining by flow cytometry (reference value: 83.45 to 89.30 %); type: functional
MDA-MB-231 [17] = test: Induction of apoptosis in human MDA-MB-231 cells assessed as early apoptotic cells at 1 uM after 24 hrs using FITC-annexin V and propidium iodide staining by flow cytometry (reference value: 4.55 to 4.85 %); type: functional
MDA-MB-231 [18] = test: Induction of apoptosis in human MDA-MB-231 cells assessed as late apoptotic cells at 1 uM after 24 hrs using FITC-annexin V and propidium iodide staining by flow cytometry (reference value: 5.5 to 11.0 %); type: functional
MDA-MB-231 [19] = test: Inhibition of colony formation of human MDA-MB-231 cells at 0.625 to 10 uM after 2 weeks by crystal violet staining-based GelCount method; type: functional, cell-based
Procedure, shortened: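 MDA-MB-231 cells seeded at 800/well and left 24 h. Then treated with 0.625–10 μM compound or DMSO, medium with compound renewed every 72 h for two weeks. Stained with 0.01% crystal violet for 10 min after PBS washes. Whole-well density quantified on GelCount. Triplicate; SD; one-way ANOVA.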

MDA-MB-231 [20] = test: Induction of apoptosis in human MDA-MB-231 cells assessed as dead cells at 1 uM after 24 hrs using FITC-annexin V and propidium iodide staining by flow cytometry (reference value: 0.3 to 1.00 %); type: functional
cells = settings: Homo sapiens, NCI/ADR-RES, 48 h
MDA-MB-231 [21] = test: Induction of apoptosis in human MDA-MB-231 cells assessed as caspase3 cleavage at 10 to 30 uM after 48 hrs by Western blot analysis; type: functional, cell-based; procedure, shortened: as §2
MDA-MB-231 [22] = test: Induction of apoptosis in human MDA-MB-231 cells assessed as upregulation of Bax level at 10 to 30 uM after 48 hrs by Western blot analysis; type: functional, cell-based; procedure, shortened: as §2
MDA-MB-231 [23] = test: Induction of apoptosis in human MDA-MB-231 cells assessed as upregulation of cleaved PARP level at 10 to 30 uM after 48 hrs by Western blot analysis; type: functional, cell-based; procedure, shortened: as §2
MDA-MB-231 [24] = test: Induction of apoptosis in human MDA-MB-231 cells assessed as downregulation of PARP level at 10 to 30 uM after 48 hrs by Western blot analysis; type: functional, cell-based; procedure, shortened: as §2
MDA-MB-231 [25] = test: Induction of apoptosis in human MDA-MB-231 cells assessed as downregulation of p65 NF-kappaB level at 10 to 30 uM after 48 hrs by Western blot analysis; type: functional, cell-based; procedure, shortened: as §2
MDA-MB-231 [26] = test: Induction of apoptosis in human MDA-MB-231 cells assessed as downregulation of Bcl2 level at 10 to 30 uM after 48 hrs by Western blot analysis; type: functional, cell-based; procedure, shortened: as §2
Mus musculus = test: Toxicity in human MDA-MB-231 cells xenografted nude mouse assessed as change body weight at 5 mg/kg, ip administered 5 days per week for 10 days; type: organism-based; parameters: dose 5 mg/kg, route intraperitoneal; settings: in vivo
Procedure, shortened: (§3)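 Female nude mice, 4–6 weeks old, kept in a barrier unit on a 12 h light-dark cycle. Each mouse received 2.5 × 10^6 freshly harvested MDA-MB-231 cells in 100 μL PBS into the 3rd mammary fat pad. Mice were randomized into 3 groups. Once tumors reached 200 mm3, dosing was 5 mg/kg ip, 5 days/week for 10 days, in 50% DMSO/50% PEG. Tumor volume (0.5 × L × W2) and body weight were measured daily. One-way ANOVA.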

MDA-MB-231 [27] = test: Antitumor activity against human MDA-MB-231 cells xenografted in nude mouse assessed as inhibition of tumor growth at 5 mg/kg, ip administered 5 days per week for 10 days; type: functional, organism-based; parameters: dose 5 mg/kg; procedure, shortened: as §3

C=C1C(=O)[C@@]23C(=O)[C@@H](O)[C@@H]4C(C)(C)[C@@H]5OC[C@]4(C(=O)/C5=C/OC)[C@@H]2CC[C@@H]1[C@H]3O
IC50 (MDA-MB-231 [1]): > 30 µM
IC50 (MCF7): 10.2 µM

C=C1C(=O)[C@@]23C(=O)[C@@H](O)[C@@H]4C(C)(C)[C@@H]5OC[C@]4(C(=O)/C5=C\O)[C@@H]2CC[C@@H]1[C@H]3O
IC50 (MDA-MB-231 [1]): > 30 µM
IC50 (MCF7): > 30 µM

C=C1C(=O)[C@]23[C@H](O)[C@H]1CC[C@H]2[C@]12C=CC(=O)C(C)(C)[C@H]1[C@H](O)[C@@]3(O)OC2
IC50 (MDA-MB-231 [1]): 9.39 µM
IC50 (MCF7): 3.48 µM
IC50 (HMEC): 10.1 µM

C=C1C(=O)[C@@]23[C@@H]4OC(C)(C)O[C@]25OC[C@]2(C(=O)C(C=O)=CC(C)(C)[C@H]2[C@@H]5O)[C@@H]3CC[C@@H]14
Activity (MDA-MB-231 [2]): Dose-dependent effect
Activity (MDA-MB-231 [3]): Dose-dependent effect
Activity (MDA-MB-231 [4]): Dose-dependent effect
Activity (MDA-MB-231 [5]): Active
Activity (MDA-MB-231 [6]): Active
Activity (MDA-MB-231 [7]): Active
Activity (MDA-MB-231 [8]): 52.25%
Activity (MDA-MB-231 [9]): 36.1%
Activity (MDA-MB-231 [10]): 11.2%
Activity (MDA-MB-231 [11]): 0.45%
Activity (MDA-MB-231 [12]): 69.55%
Activity (MDA-MB-231 [13]): 10.95%
Activity (MDA-MB-231 [14]): 19.25%
Activity (MDA-MB-231 [15]): 0.25%
Activity (MDA-MB-231 [16]): 84.95%
Activity (MDA-MB-231 [17]): 3.15%
Activity (MDA-MB-231 [18]): 11.7%
inhibition (MDA-MB-231 [19]): Active
IC50 (MDA-MB-231 [1]): 3.46 µM
IC50 (MCF7): 1.28 µM
Activity (MDA-MB-231 [20]): 0.2%
IC50 (cells): 6.55 µM
IC50 (HMEC): 4.51 µM

C=C1C(=O)[C@]23[C@H](O)[C@H]1CC[C@H]2[C@@]12CO[C@]3(O)[C@@H](O)[C@@H]1C(C)(C)CC[C@@H]2O [ORIDONIN]
Activity (MDA-MB-231 [21]): inactive
Activity (MDA-MB-231 [22]): Active
Activity (MDA-MB-231 [23]): Active
Activity (MDA-MB-231 [24]): Active
Activity (MDA-MB-231 [25]): Active
Activity (MDA-MB-231 [26]): Active
IC50 (MDA-MB-231 [1]): 28 µM
IC50 (MCF7): 4.36 µM
IC50 (cells): > 30 µM
IC50 (HMEC): 5.6 µM

C=C1C(=O)[C@@]23[C@@H]4OC(C)(C)O[C@]25OC[C@]2(C(=O)C=CC(C)(C)[C@H]2[C@@H]5O)[C@@H]3CC[C@@H]14
IC50 (MDA-MB-231 [1]): 3.49 µM
IC50 (MCF7): 0.56 µM
IC50 (HMEC): 5.11 µM

C=C1C(=O)[C@@]23[C@@H]4OC(C)(C)O[C@]25OC[C@]2(C=CC(=O)C(C)(C)[C@H]2[C@@H]5O)[C@@H]3CC[C@@H]14
Activity (MDA-MB-231 [2]): Dose-dependent effect
Activity (Mus musculus): Non-toxic
TGI (MDA-MB-231 [27]): Active
Activity (MDA-MB-231 [3]): Dose-dependent effect
Activity (MDA-MB-231 [4]): Dose-dependent effect
Activity (MDA-MB-231 [5]): Active
Activity (MDA-MB-231 [6]): Active
Activity (MDA-MB-231 [7]): Active
Activity (MDA-MB-231 [8]): 52.3%
Activity (MDA-MB-231 [9]): 39.1%
Activity (MDA-MB-231 [10]): 8.3%
Activity (MDA-MB-231 [11]): 0.3%
Activity (MDA-MB-231 [12]): 73%
Activity (MDA-MB-231 [13]): 10.15%
Activity (MDA-MB-231 [14]): 16.55%
Activity (MDA-MB-231 [15]): 0.3%
Activity (MDA-MB-231 [16]): 83.05%
Activity (MDA-MB-231 [17]): 5.05%
Activity (MDA-MB-231 [18]): 11.35%
inhibition (MDA-MB-231 [19]): Active
IC50 (MDA-MB-231 [1]): 5.6 µM
IC50 (MCF7): 0.98 µM
Activity (MDA-MB-231 [20]): 0.55%
IC50 (cells): 6.02 µM
IC50 (HMEC): 10.2 µM

C=C1C(=O)[C@]23[C@H](O)[C@H]1CC[C@H]2[C@@]12CO[C@]3(O)[C@@H](O)[C@@H]1C(C)(C)C=CC2=O
IC50 (MDA-MB-231 [1]): 2.23 µM
IC50 (MCF7): 1.31 µM
IC50 (cells): 5.82 µM
IC50 (HMEC): 4.95 µM
